# From ChEMBL document CHEMBL1156226, “Synthesis and structure-activity relationship studies of peptidomimetic PKB/Akt inhibitors: the significance of backbone interactions” (Bioorg Med Chem, 2010)
# Square brackets hold non-standard residues; d marks the D form. Peptide text beside a SMILES is read from it. Gly(N-4-hydroxybenzyl) = O=C(O)CNCc1ccc(O)cc1; Gly(N-(CH2)3-guanidino) = N=C(N)NCCCNCC(=O)O; hLeu = CC(C)CC[C@H](N)C(=O)O; NMeNva = CCC[C@H](NC)C(=O)O; Nva = CCC[C@H](N)C(=O)O; Dap = NC[C@H](N)C(=O)O; NPrGly = CCCNCC(=O)O
# Assays:
# [1] = biological target: T1, RAC-alpha serine/threonine-protein kinase (Homo sapiens, UniProt P31749); assay: Inhibition of PKB at 5 uM by radioactive kinase assay relative to control
# Summary of the method: (§1)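 PKB/Akt enzyme HisAPHPKBEEEFlag, partly purified in one step on Ni-NTA agarose. The radioactive kinase reaction contains 50 mM Hepes pH 7.4, 0.1 mM EGTA, 0.1% 2-mercaptoethanol, 10 mM magnesium acetate, 3 uM RPRTSSF peptide substrate, 10 uM [γ32P]ATP and 0.005 units enzyme. Inhibition is given as percent reduction of activity against a no-inhibitor control. IC50 values, with 95% confidence ranges, come from curve fitting.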
# [2] = biological target: T1, RAC-alpha serine/threonine-protein kinase; assay: Inhibition of PKB at 100 uM by radioactive kinase assay relative to control; summary of the method: as §1
# T1 sequence (P31749 whole entry): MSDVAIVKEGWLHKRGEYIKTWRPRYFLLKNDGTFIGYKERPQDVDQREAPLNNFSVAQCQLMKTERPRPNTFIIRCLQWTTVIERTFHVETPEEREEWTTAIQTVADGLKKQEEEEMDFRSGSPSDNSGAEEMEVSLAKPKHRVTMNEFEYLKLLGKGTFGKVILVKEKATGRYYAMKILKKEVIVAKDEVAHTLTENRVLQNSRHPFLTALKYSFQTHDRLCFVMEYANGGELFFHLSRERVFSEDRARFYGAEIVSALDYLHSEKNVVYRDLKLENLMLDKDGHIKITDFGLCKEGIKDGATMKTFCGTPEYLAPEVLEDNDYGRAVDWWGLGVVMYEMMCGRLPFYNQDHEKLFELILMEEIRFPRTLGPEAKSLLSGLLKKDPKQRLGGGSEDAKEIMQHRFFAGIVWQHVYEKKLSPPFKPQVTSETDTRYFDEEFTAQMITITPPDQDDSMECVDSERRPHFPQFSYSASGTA
SMILES,inhibition [1],inhibition [2]
CCC[C@H](NC(=O)[C@H](CCCNC(=N)N)NC(=O)[C@@H]1CCCN1C(=O)CNCCCNC(=N)N)C(=O)N[C@@H](Cc1ccc(O)cc1)C(=O)N[C@@H](CN)C(=O)N[C@@H](CCC(C)C)C(N)=O (H-[Gly(N-(CH2)3-guanidino)]PR[Nva]Y[Dap][hLeu]-NH2),32%,95%
CCC[C@H](NC(=O)[C@H](CCCNC(=N)N)NC(=O)[C@@H]1CCCN1C(=O)[C@@H](N)CCCNC(=N)N)C(=O)N[C@@H](Cc1ccc(O)cc1)C(=O)N[C@@H](CN)C(=O)N(C)[C@@H](CCC(C)C)C(N)=O (HELM PEPTIDE1{R.P.R.[Nva].Y.[NC[C@H](N[*:1])C(=O)[*:2]].[CC(C)CC[C@@H](C(=O)[*:2])N(C)[*:1]].[am]}$$$$V2.0),5%,86%
CCC[C@H](NC(=O)[C@H](CCCNC(=N)N)NC(=O)[C@@H]1CCCN1C(=O)[C@H](CCCNC(=N)N)NC(C)=O)C(=O)N[C@@H](Cc1ccc(O)cc1)C(=O)N[C@@H](CN)C(=O)N(C)[C@@H](CCC(C)C)C(N)=O (HELM PEPTIDE1{[ac].R.P.R.[Nva].Y.[NC[C@H](N[*:1])C(=O)[*:2]].[CC(C)CC[C@@H](C(=O)[*:2])N(C)[*:1]].[am]}$$$$V2.0),–,29%
CCC[C@H](NC(=O)[C@H](CCCNC(=N)N)NC(=O)[C@@H]1CCCN1C(=O)[C@H](CCCNC(=N)N)NC(C)=O)C(=O)N[C@@H](Cc1ccc(O)cc1)C(=O)N(C)[C@@H](CN)C(=O)N[C@@H](CCC(C)C)C(N)=O (HELM PEPTIDE1{[ac].R.P.R.[Nva].Y.[CN([C@@H](CN)C(=O)[*:2])[*:1]].[CC(C)CC[C@H](N[*:1])C(=O)[*:2]].[am]}$$$$V2.0),–,33%
CCC[C@H](NC(=O)[C@H](CCCNC(=N)N)N(C)C(=O)[C@@H]1CCCN1C(=O)[C@@H](N)CCCNC(=N)N)C(=O)N[C@@H](Cc1ccc(O)cc1)C(=O)N[C@@H](CN)C(=O)N[C@@H](CCC(C)C)C(N)=O (HELM PEPTIDE1{R.P.[meR].[Nva].Y.[NC[C@H](N[*:1])C(=O)[*:2]].[CC(C)CC[C@H](N[*:1])C(=O)[*:2]].[am]}$$$$V2.0),39%,92%
CCC[C@H](NC(=O)[C@H](CCCNC(=N)N)NC(=O)[C@@H]1CCCN1C(=O)[C@H](CCCNC(=N)N)NC(C)=O)C(=O)N[C@@H](Cc1ccc(O)cc1)C(=O)N[C@@H](CN)C(=O)N[C@@H](CCC(C)C)C(N)=O (HELM PEPTIDE1{[ac].R.P.R.[Nva].Y.[NC[C@H](N[*:1])C(=O)[*:2]].[CC(C)CC[C@H](N[*:1])C(=O)[*:2]].[am]}$$$$V2.0),45%,92%
CCCN(CC(=O)N[C@@H](Cc1ccc(O)cc1)C(=O)N[C@@H](CN)C(=O)N[C@@H](CCC(C)C)C(N)=O)C(=O)[C@H](CCCNC(=N)N)NC(=O)[C@@H]1CCCN1C(=O)[C@H](CCCNC(=N)N)NC(C)=O (Ac-RPR[NPrGly]Y[Dap][hLeu]-NH2),–,0%
CCC[C@H](NC(=O)[C@H](CCCNC(=N)N)NC(=O)[C@@H]1CCCN1C(=O)[C@H](CCCNC(=N)N)NC(C)=O)C(=O)N[C@@H](Cc1ccc(O)cc1)C(=O)N(C)[C@@H](CN)C(=O)N[C@@H](CCC(C)C)C(=O)O (HELM PEPTIDE1{[ac].R.P.R.[Nva].Y.[CN([C@@H](CN)C(=O)[*:2])[*:1]].[CC(C)CC[C@H](N[*:1])C(=O)O]}$$$$V2.0),–,1%
CCC[C@H](NC(=O)[C@H](CCCNC(=N)N)NC(=O)[C@@H]1CCCN1C(=O)[C@@H](N)CCCNC(=N)N)C(=O)N(C)[C@@H](Cc1ccc(O)cc1)C(=O)N[C@@H](CN)C(=O)N[C@@H](CCC(C)C)C(N)=O (HELM PEPTIDE1{R.P.R.[Nva].[meY].[NC[C@H](N[*:1])C(=O)[*:2]].[CC(C)CC[C@H](N[*:1])C(=O)[*:2]].[am]}$$$$V2.0),13%,88%
CCC[C@H](NC(=O)[C@H](CCCNC(=N)N)NC(=O)[C@@H]1CCCN1C(=O)[C@@H](N)CCCNC(=N)N)C(=O)N[C@@H](Cc1ccc(O)cc1)C(=O)N[C@@H](CN)C(=O)N(CC(N)=O)CC(C)CC (some centres not stated) (HELM PEPTIDE1{R.P.R.[Nva].Y.[NC[C@H](N[*:1])C(=O)[*:2]].[CCC(C)CN(CC(=O)[*:2])[*:1]].[am]}$$$$V2.0),–,39%
CCC[C@H](NC(=O)[C@H](CCCNC(=N)N)NC(=O)[C@@H]1CCCN1C(=O)[C@H](CCCNC(=N)N)NC(C)=O)C(=O)N(CC(=O)N[C@@H](CN)C(=O)N[C@@H](CCC(C)C)C(=O)O)Cc1ccc(O)cc1 (Ac-RPR[Nva][Gly(N-4-hydroxybenzyl)][Dap][hLeu]-OH),–,28%
CCC[C@H](NC(=O)[C@H](CCCNC(=N)N)NC(=O)[C@@H]1CCCN1C(=O)[C@@H](N)CCCNC(=N)N)C(=O)N(CC(=O)N[C@@H](CN)C(=O)N[C@@H](CCC(C)C)C(N)=O)Cc1ccc(O)cc1 (H-RPR[Nva][Gly(N-4-hydroxybenzyl)][Dap][hLeu]-NH2),23%,85%
CCC[C@H](NC(=O)CN(CCCNC(=N)N)C(=O)[C@@H]1CCCN1C(=O)[C@@H](N)CCCNC(=N)N)C(=O)N[C@@H](Cc1ccc(O)cc1)C(=O)N[C@@H](CN)C(=O)N[C@@H](CCC(C)C)C(N)=O (H-RP[Gly(N-(CH2)3-guanidino)][Nva]Y[Dap][hLeu]-NH2),–,30%
CCCN(CC(=O)N[C@@H](Cc1ccc(O)cc1)C(=O)N[C@@H](CN)C(=O)N[C@@H](CCC(C)C)C(N)=O)C(=O)[C@H](CCCNC(=N)N)NC(=O)[C@@H]1CCCN1C(=O)[C@@H](N)CCCNC(=N)N (H-RPR[NPrGly]Y[Dap][hLeu]-NH2),–,16%
CCC[C@H](NC(=O)[C@H](CCCNC(=N)N)NC(=O)[C@@H]1CCCN1C(=O)[C@@H](N)CCCNC(=N)N)C(=O)N[C@@H](Cc1ccc(O)cc1)C(=O)N(C)[C@@H](CN)C(=O)N[C@@H](CCC(C)C)C(N)=O (HELM PEPTIDE1{R.P.R.[Nva].Y.[CN([C@@H](CN)C(=O)[*:2])[*:1]].[CC(C)CC[C@H](N[*:1])C(=O)[*:2]].[am]}$$$$V2.0),–,75%
CCC[C@H](NC(=O)[C@H](CCCNC(=N)N)NC(=O)[C@@H]1CCCN1C(=O)[C@H](CCCNC(=N)N)NC(C)=O)C(=O)N[C@@H](Cc1ccc(O)cc1)C(=O)N[C@@H](CN)C(=O)N[C@@H](CCC(C)C)C(=O)O (HELM PEPTIDE1{[ac].R.P.R.[Nva].Y.[NC[C@H](N[*:1])C(=O)[*:2]].[CC(C)CC[C@H](N[*:1])C(=O)O]}$$$$V2.0),–,66%

# The next lines start with the values.
inhibition [1],inhibition [2],SMILES
51%,95%,CCC[C@H](NC(=O)[C@H](CCCNC(=N)N)NC(=O)[C@@H]1CCCN1C(=O)[C@@H](N)CCCNC(=N)N)C(=O)N[C@@H](Cc1ccc(O)cc1)C(=O)N[C@@H](CN)C(=O)N[C@@H](CCC(C)C)C(=O)O (HELM PEPTIDE1{R.P.R.[Nva].Y.[NC[C@H](N[*:1])C(=O)[*:2]].[CC(C)CC[C@H](N[*:1])C(=O)O]}$$$$V2.0)
–,49%,CCC[C@H](NC(=O)[C@H](CCCNC(=N)N)NC(=O)[C@@H]1CCCN1C(=O)[C@H](CCCNC(=N)N)NC(C)=O)C(=O)N(CC(=O)N[C@@H](CN)C(=O)N[C@@H](CCC(C)C)C(N)=O)Cc1ccc(O)cc1 (Ac-RPR[Nva][Gly(N-4-hydroxybenzyl)][Dap][hLeu]-NH2)
–,4%,CCC[C@H](NC(=O)[C@H](CCCNC(=N)N)NC(=O)[C@@H]1CCCN1C(=O)[C@H](CCCNC(=N)N)NC(C)=O)C(=O)N[C@@H](Cc1ccc(O)cc1)C(=O)N[C@@H](CN)C(=O)N(CC(=O)O)CC(C)CC (some centres not stated) (HELM PEPTIDE1{[ac].R.P.R.[Nva].Y.[NC[C@H](N[*:1])C(=O)[*:2]].[CCC(C)CN(CC(=O)O)[*:1]]}$$$$V2.0)
–,42%,CCC[C@H](NC(=O)[C@H](CCCNC(=N)N)N(C)C(=O)[C@@H]1CCCN1C(=O)[C@@H](N)CCCNC(=N)N)C(=O)N[C@@H](Cc1ccc(O)cc1)C(=O)N[C@@H](CN)C(=O)N[C@@H](CCC(C)C)C(=O)O (HELM PEPTIDE1{R.P.[meR].[Nva].Y.[NC[C@H](N[*:1])C(=O)[*:2]].[CC(C)CC[C@H](N[*:1])C(=O)O]}$$$$V2.0)
–,1%,CCC[C@H](NC(=O)[C@H](CCCNC(=N)N)NC(=O)[C@@H]1CCCN1C(=O)[C@H](CCCNC(=N)N)NC(C)=O)C(=O)N[C@@H](Cc1ccc(O)cc1)C(=O)N[C@@H](CN)C(=O)N(CC(N)=O)CC(C)CC (some centres not stated) (HELM PEPTIDE1{[ac].R.P.R.[Nva].Y.[NC[C@H](N[*:1])C(=O)[*:2]].[CCC(C)CN(CC(=O)[*:2])[*:1]].[am]}$$$$V2.0)
–,62%,CCC[C@@H](C(=O)N[C@@H](Cc1ccc(O)cc1)C(=O)N[C@@H](CN)C(=O)N[C@@H](CCC(C)C)C(N)=O)N(C)C(=O)[C@H](CCCNC(=N)N)NC(=O)[C@@H]1CCCN1C(=O)[C@@H](N)CCCNC(=N)N (H-RPR[NMeNva]Y[Dap][hLeu]-NH2)
–,40%,CCC[C@H](NC(=O)[C@H](CCCNC(=N)N)NC(=O)[C@@H]1CCCN1C(=O)[C@H](CCCNC(=N)N)NC(C)=O)C(=O)N(C)[C@@H](Cc1ccc(O)cc1)C(=O)N[C@@H](CN)C(=O)N[C@@H](CCC(C)C)C(N)=O (HELM PEPTIDE1{[ac].R.P.R.[Nva].[meY].[NC[C@H](N[*:1])C(=O)[*:2]].[CC(C)CC[C@H](N[*:1])C(=O)[*:2]].[am]}$$$$V2.0)
–,1%,CCC[C@H](NC(=O)[C@H](CCCNC(=N)N)NC(=O)[C@@H]1CCCN1C(=O)[C@H](CCCNC(=N)N)NC(C)=O)C(=O)N[C@@H](Cc1ccc(O)cc1)C(=O)N[C@@H](CN)C(=O)N(C)[C@@H](CCC(C)C)C(=O)O (HELM PEPTIDE1{[ac].R.P.R.[Nva].Y.[NC[C@H](N[*:1])C(=O)[*:2]].[CC(C)CC[C@@H](C(=O)O)N(C)[*:1]]}$$$$V2.0)
–,0%,CCC[C@H](NC(=O)[C@H](CCCNC(=N)N)NC(=O)[C@@H]1CCCN1C(=O)[C@@H](N)CCCNC(=N)N)C(=O)N[C@@H](Cc1ccc(O)cc1)C(=O)N(C)[C@@H](CN)C(=O)N[C@@H](CCC(C)C)C(=O)O (HELM PEPTIDE1{R.P.R.[Nva].Y.[CN([C@@H](CN)C(=O)[*:2])[*:1]].[CC(C)CC[C@H](N[*:1])C(=O)O]}$$$$V2.0)
